Measured values as given in ChEMBL document CHEMBL4689842, “EUbOPEN Chemogenomics Library wave 1” (2021).

Test system: HEK-293T
Assay: Multiplex assay against HEK293T;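 on Population Tubulin-Different-Phenotype (%): share of the cells with healthy nuclei that show this phenotype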
Format: toxicity, cell-based
Details: human
Summary of the method: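 Cells were classed with CellPathfinder machine-learning gating, first as Hoechst high-intensity objects or normal cells, then (normal cells) as healthy, pyknosed or fragmented nuclei, and finally (pyknosed cells) as mitotic or apoptotic. Staining of live cells at seeding used Hoechst33342, BioTracker Green Microtubule Cytoskeleton Dye, MitoTracker Red and Annexin V Alexa Fluor 680, with imaging on a CQ1 microscope at 37°C and 5% CO2 after compound addition. Tubulin, mitochondrial-mass and membrane-permeability phenotypes are per cents of healthy-nucleus cells.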

[1] = 12 h, 1 µM, compound concentration 1 uM, replicate 1
[2] = 12 h, 1 µM, compound concentration 1 uM, replicate 2
[3] = 12 h, 10 µM, compound concentration 10 uM, replicate 1
[4] = 12 h, 10 µM, compound concentration 10 uM, replicate 2
[5] = 24 h, 1 µM, compound concentration 1 uM, replicate 1
[6] = 24 h, 1 µM, compound concentration 1 uM, replicate 2
[7] = 24 h, 10 µM, compound concentration 10 uM, replicate 1
[8] = 24 h, 10 µM, compound concentration 10 uM, replicate 2
[9] = 48 h, 1 µM, compound concentration 1 uM, replicate 1
[10] = 48 h, 1 µM, compound concentration 1 uM, replicate 2
[11] = 48 h, 10 µM, compound concentration 10 uM, replicate 1
[12] = 48 h, 10 µM, compound concentration 10 uM, replicate 2

Question: What does the source list for `CC(C)NC(=O)N1CC[C@H](NC2=Nc3cc(F)ccc3N(CC(F)F)c3ccc(Cl)cc32)C1`?
Answer: Population Apoptotic (%) [1]: 42%; Population Fragmented Nuclei (%) [1]: 19%; Population Healthy Nuclei (%) [1]: 34%; Population Hoechst High Intensity Objects (%) [1]: 18%; Population Membrane Permeable-Phenotype (%) [1]: 4%; Population Mitochondria Different-Phenotype (%) [1]: 78%; Population Mitotic Cells (%) [1]: 57%; Population Normal (%) [1]: 81%; Population Pyknosed Nuclei (%) [1]: 46%; Population Tubulin-Different-Phenotype (%) [1]: 34%; Total Cell Count [1]: 170; Population Apoptotic (%) [2]: 8%; Population Fragmented Nuclei (%) [2]: 4%; Population Healthy Nuclei (%) [2]: 47%; Population Hoechst High Intensity Objects (%) [2]: 3%; Population Membrane Permeable-Phenotype (%) [2]: 13%; Population Mitochondria Different-Phenotype (%) [2]: 24%; Population Mitotic Cells (%) [2]: 91%; Population Normal (%) [2]: 96%; Population Pyknosed Nuclei (%) [2]: 47%; Population Tubulin-Different-Phenotype (%) [2]: 25%; Total Cell Count [2]: 304; Population Apoptotic (%) [3]: 53%; Population Fragmented Nuclei (%) [3]: 24%; Population Healthy Nuclei (%) [3]: 38%; Population Hoechst High Intensity Objects (%) [3]: 22%; Population Membrane Permeable-Phenotype (%) [3]: 4%; Population Mitochondria Different-Phenotype (%) [3]: 91%; Population Mitotic Cells (%) [3]: 46%; Population Normal (%) [3]: 77%; Population Pyknosed Nuclei (%) [3]: 37%; Population Tubulin-Different-Phenotype (%) [3]: 79%; Total Cell Count [3]: 163; Population Apoptotic (%) [4]: 20%; Population Fragmented Nuclei (%) [4]: 6%; Population Healthy Nuclei (%) [4]: 53%; Population Hoechst High Intensity Objects (%) [4]: 5%; Population Membrane Permeable-Phenotype (%) [4]: 10%; Population Mitochondria Different-Phenotype (%) [4]: 48%; Population Mitotic Cells (%) [4]: 79%; Population Normal (%) [4]: 94%; Population Pyknosed Nuclei (%) [4]: 40%; Population Tubulin-Different-Phenotype (%) [4]: 57%; Total Cell Count [4]: 170; Population Apoptotic (%) [5]: 37%; Population Fragmented Nuclei (%) [5]: 20%; Population Healthy Nuclei (%) [5]: 39%; Population Hoechst High Intensity Objects (%) [5]: 20%; Population Membrane Permeable-Phenotype (%) [5]: 0%; Population Mitochondria Different-Phenotype (%) [5]: 75%; Population Mitotic Cells (%) [5]: 62%; Population Normal (%) [5]: 79%; Population Pyknosed Nuclei (%) [5]: 39%; Population Tubulin-Different-Phenotype (%) [5]: 32%; Total Cell Count [5]: 178; Population Apoptotic (%) [6]: 15%; Population Fragmented Nuclei (%) [6]: 4%; Population Healthy Nuclei (%) [6]: 69%; Population Hoechst High Intensity Objects (%) [6]: 3%; Population Membrane Permeable-Phenotype (%) [6]: 8%; Population Mitochondria Different-Phenotype (%) [6]: 13%; Population Mitotic Cells (%) [6]: 84%; Population Normal (%) [6]: 96%; Population Pyknosed Nuclei (%) [6]: 25%; Population Tubulin-Different-Phenotype (%) [6]: 25%; Total Cell Count [6]: 367; Population Apoptotic (%) [7]: 58%; Population Fragmented Nuclei (%) [7]: 17%; Population Healthy Nuclei (%) [7]: 32%; Population Hoechst High Intensity Objects (%) [7]: 25%; Population Membrane Permeable-Phenotype (%) [7]: 0%; Population Mitochondria Different-Phenotype (%) [7]: 94%; Population Mitotic Cells (%) [7]: 41%; Population Normal (%) [7]: 74%; Population Pyknosed Nuclei (%) [7]: 50%; Population Tubulin-Different-Phenotype (%) [7]: 69%; Total Cell Count [7]: 161; Population Apoptotic (%) [8]: 37%; Population Fragmented Nuclei (%) [8]: 9%; Population Healthy Nuclei (%) [8]: 58%; Population Hoechst High Intensity Objects (%) [8]: 2%; Population Membrane Permeable-Phenotype (%) [8]: 6%; Population Mitochondria Different-Phenotype (%) [8]: 71%; Population Mitotic Cells (%) [8]: 62%; Population Normal (%) [8]: 97%; Population Pyknosed Nuclei (%) [8]: 32%; Population Tubulin-Different-Phenotype (%) [8]: 61%; Total Cell Count [8]: 169; Population Apoptotic (%) [9]: 48%; Population Fragmented Nuclei (%) [9]: 22%; Population Healthy Nuclei (%) [9]: 37%; Population Hoechst High Intensity Objects (%) [9]: 21%; Population Membrane Permeable-Phenotype (%) [9]: 0%; Population Mitochondria Different-Phenotype (%) [9]: 32%; Population Mitotic Cells (%) [9]: 51%; Population Normal (%) [9]: 78%; Population Pyknosed Nuclei (%) [9]: 40%; Population Tubulin-Different-Phenotype (%) [9]: 28%; Total Cell Count [9]: 189; Population Apoptotic (%) [10]: 17%; Population Fragmented Nuclei (%) [10]: 5%; Population Healthy Nuclei (%) [10]: 84%; Population Hoechst High Intensity Objects (%) [10]: 3%; Population Membrane Permeable-Phenotype (%) [10]: 4%; Population Mitochondria Different-Phenotype (%) [10]: 4%; Population Mitotic Cells (%) [10]: 82%; Population Normal (%) [10]: 96%; Population Pyknosed Nuclei (%) [10]: 10%; Population Tubulin-Different-Phenotype (%) [10]: 25%; Total Cell Count [10]: 580; Population Apoptotic (%) [11]: 70%; Population Fragmented Nuclei (%) [11]: 28%; Population Healthy Nuclei (%) [11]: 39%; Population Hoechst High Intensity Objects (%) [11]: 19%; Population Membrane Permeable-Phenotype (%) [11]: 8%; Population Mitochondria Different-Phenotype (%) [11]: 74%; Population Mitotic Cells (%) [11]: 29%; Population Normal (%) [11]: 80%; Population Pyknosed Nuclei (%) [11]: 32%; Population Tubulin-Different-Phenotype (%) [11]: 62%; Total Cell Count [11]: 181; Population Apoptotic (%) [12]: 48%; Population Fragmented Nuclei (%) [12]: 8%; Population Healthy Nuclei (%) [12]: 63%; Population Hoechst High Intensity Objects (%) [12]: 2%; Population Membrane Permeable-Phenotype (%) [12]: 5%; Population Mitochondria Different-Phenotype (%) [12]: 46%; Population Mitotic Cells (%) [12]: 51%; Population Normal (%) [12]: 97%; Population Pyknosed Nuclei (%) [12]: 28%; Population Tubulin-Different-Phenotype (%) [12]: 61%; Total Cell Count [12]: 219
